# Key:
# [1] = test system: Influenza A virus; assay: Antiviral activity against sInfluenza A virus (A/Washington/29/2009(H1N1)) infected in MDCK cells from ATCC assessed as log reduction in viral titer at 128 uM after 24 hrs by immunofluorescent assay; assay type: functional, Influenza A virus (A/Washington/29/2009(H1N1))
# How it was run: (§1)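 MDCK cells (ATCC or Mill Hill) infected with 2009 pandemic H1N1 at MOI ~0.01, 1 h adsorption at 4°C, washed. DMEM with 2 μg/ml TPCK-trypsin plus drug for 24 h at 37°C. Supernatants titrated on MDCK cells by focus formation: methanol/acetic acid fixation, anti-nucleoprotein MAbs, FITC secondary, foci counted. Titre as log10 FFU per 100 μl; detection limit <10 FFU; quadruplicate wells.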
# [2] = test system: Influenza A virus; assay: Antiviral activity against sInfluenza A virus (A/California/04/2009(H1N1)) infected in MDCK cells from Mill Hill assessed as log reduction in viral titer at 4.7 uM after 24 hrs by immunofluorescent assay; assay type: functional; how it was run: as §1
# [3] = test system: Influenza A virus; assay: Antiviral activity against Influenza A virus (A/Illinois/10/2009(H1N1)) infected in MDCK cells from Mill Hill assessed as log reduction in viral titer at 42.7 uM after 24 hrs by immunofluorescent assay; assay type: functional
# How it was run: (§2)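 Yield reduction in MDCK-ATCC or MDCK-Mill Hill cells infected at MOI ∼0.01. Adsorption 1 h at 4°C, washed, then DMEM with 2 μg/ml TPCK-trypsin and drug. At 24 h, supernatants were titrated by immunofluorescent focus assay on MDCK cells with anti-NP monoclonals and FITC secondary. Titres as log10 FFU per 100 μl; detection limit <10 FFU. Quadruplicate, mean ± SD.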
# [4] = test system: Influenza A virus; assay: Antiviral activity against Influenza A virus (A/Illinois/10/2009(H1N1)) infected in MDCK cells from ATCC assessed as log reduction in viral titer at 42.7 uM after 24 hrs by immunofluorescent assay; assay type: functional; how it was run: as §2
# [5] = test system: Influenza A virus; assay: Antiviral activity against Influenza A virus (A/Mexico/4604/2009(H1N1)) infected in MDCK cells from ATCC assessed as log reduction in viral titer at 42.7 uM after 24 hrs by immunofluorescent assay; assay type: functional; how it was run: as §2
# [6] = test system: Influenza A virus; assay: Antiviral activity against Influenza A virus (A/Illinois/10/2009(H1N1)) infected in MDCK cells from Mill Hill assessed as log reduction in viral titer at 128 uM after 24 hrs by immunofluorescent assay; assay type: functional; how it was run: as §2
# [7] = test system: Influenza A virus; assay: Antiviral activity against sInfluenza A virus (A/California/04/2009(H1N1)) infected in MDCK cells from Mill Hill assessed as log reduction in viral titer at 14.2 uM after 24 hrs by immunofluorescent assay; assay type: functional; how it was run: as §1
# [8] = test system: Influenza A virus; assay: Antiviral activity against sInfluenza A virus (A/California/04/2009(H1N1)) infected in MDCK cells from ATCC assessed as log reduction in viral titer at 42.7 uM after 24 hrs by immunofluorescent assay; assay type: functional; how it was run: as §1
# [9] = test system: Influenza A virus; assay: microbe, parasite or virus in culture; details: (A/turkey/VA/4529/2002 (H7N2)), MDCK, 72 h
# [10] = test system: Influenza A virus; assay: Antiviral activity against Influenza A virus (A/Mexico/4604/2009(H1N1)) infected in MDCK cells from ATCC assessed as log reduction in viral titer at 1.6 uM after 24 hrs by immunofluorescent assay; assay type: functional; how it was run: as §2
# [11] = test system: Influenza A virus; assay: Antiviral activity against Influenza A virus (A/California/04/2009(H1N1)) infected in MDCK cells from Mill Hill assessed as log reduction in viral titer at 128 uM after 24 hrs by immunofluorescent assay; assay type: functional; how it was run: as §2
# [12] = test system: Influenza A virus; assay: Antiviral activity against sInfluenza A virus (A/California/04/2009(H1N1))infected in MDCK cells from ATCC assessed as log reduction in viral titer at 14.2 uM after 24 hrs by immunofluorescent assay; assay type: functional; how it was run: as §1
# [13] = test system: Influenza A virus; assay: Antiviral activity against Influenza A virus (A/California/04/2009(H1N1)) infected in MDCK cells from ATCC assessed as log reduction in viral titer at 1.6 uM after 24 hrs by immunofluorescent assay; assay type: functional; how it was run: as §2
# [14] = test system: Influenza A virus; assay: Antiviral activity against sInfluenza A virus (A/California/04/2009(H1N1)) infected in MDCK cells from Mill Hill assessed as log reduction in viral titer at 42.7 uM after 24 hrs by immunofluorescent assay; assay type: functional; how it was run: as §1
# [15] = test system: Influenza A virus; assay: Antiviral activity against Influenza A virus (A/Mexico/4604/2009(H1N1)) infected in MDCK cells from Mill Hill assessed as inhibition of viral replication after 3 days by microscopic analysis using crystal violet stain; assay type: functional
# [16] = test system: Influenza A virus; assay: Antiviral activity against Influenza A virus (A/Illinois/10/2009(H1N1)) infected in MDCK cells from Mill Hill assessed as log reduction in viral titer at 14.2 uM after 24 hrs by immunofluorescent assay; assay type: functional; how it was run: as §2
# [17] = test system: Influenza A virus; assay: Antiviral activity against sInfluenza A virus (A/Washington/29/2009(H1N1)) infected in MDCK cells from ATCC assessed as log reduction in viral titer at 4.7 uM after 24 hrs by immunofluorescent assay; assay type: functional, Influenza A virus (A/Washington/29/2009(H1N1)); how it was run: as §1
# [18] = test system: Influenza A virus; assay: Antiviral activity against sInfluenza A virus (A/Washington/29/2009(H1N1)) infected in MDCK cells from Mill Hill assessed as log reduction in viral titer at 42.7 uM after 24 hrs by immunofluorescent assay; assay type: functional, Influenza A virus (A/Washington/29/2009(H1N1)); how it was run: as §1
# [19] = test system: Influenza A virus; assay: microbe, parasite or virus in culture; details: (A/duck/Vietnam/NCVD93/2007 clade 2.3.4 (H5N1)), MDCK, 72 h
# [20] = test system: Influenza A virus; assay: Antiviral activity against Influenza A virus (A/Illinois/10/2009(H1N1)) infected in MDCK cells from ATCC assessed as log reduction in viral titer at 4.7 uM after 24 hrs by immunofluorescent assay; assay type: functional; how it was run: as §2
# [21] = test system: Influenza A virus; assay: Antiviral activity against sInfluenza A virus (A/Washington/29/2009(H1N1))) infected in MDCK cells from Mill Hill assessed as log reduction in viral titer at 14.2 uM after 24 hrs by immunofluorescent assay; assay type: functional, Influenza A virus (A/Washington/29/2009(H1N1)); how it was run: as §1
# [22] = test system: Influenza A virus; assay: microbe, parasite or virus in culture; details: MDCK, 72 h
# [23] = test system: Influenza A virus; assay: Antiviral activity against Influenza A virus (A/Illinois/10/2009(H1N1)) infected in MDCK cells from ATCC assessed as log reduction in viral titer at 14.2 uM after 24 hrs by immunofluorescent assay; assay type: functional; how it was run: as §2
# [24] = test system: Influenza A virus; assay: Antiviral activity against Influenza A virus (A/Mexico/4604/2009(H1N1)) infected in MDCK cells from Mill Hill assessed as log reduction in viral titer at 1.6 uM after 24 hrs by immunofluorescent assay; assay type: functional; how it was run: as §2
# [25] = test system: Influenza A virus; assay: Antiviral activity against Influenza A virus (A/Illinois/10/2009(H1N1)) infected in MDCK cells from Mill Hill assessed as log reduction in viral titer at 4.7 uM after 24 hrs by immunofluorescent assay; assay type: functional; how it was run: as §2
compound,measurement,setting,value
NC(=O)c1nc(F)cnc1O [FAVIPIRAVIR],log10FFU,[1],1
same,log10FFU,[2],3.6
same,log10FFU,[3],1.7
same,log10FFU,[4],2.1
same,log10FFU,[5],1.8
same,log10FFU,[6],<1
same,log10FFU,[7],2.3
same,log10FFU,[8],<1
same,EC50,[9],1530 nM
same,log10FFU,[10],4.4
same,log10FFU,[11],<1
same,log10FFU,[12],<1
same,log10FFU,[13],2.7
same,log10FFU,[14],<1
same,log10FFU,[15],36.16
same,log10FFU,[16],1.8
same,log10FFU,[17],3.9
same,log10FFU,[18],1.5
same,EC50,[19],1590 nM
same,log10FFU,[20],4.4
same,log10FFU,[21],3.1
same,EC50,[22],3630 nM
same,log10FFU,[23],3.1
same,log10FFU,[24],6.2
same,log10FFU,[25],3.8
